The structures appear in SMILES notation.

One series has as its system 293T. Kind of series: Inhibition of full-length X4 tropic HIV-1 clone pNL4-3 Vif/human APOBEC3G complex transfected in human 293T cells measured at 50 uM after 48 hrs by GFP-based fluorescence assay relative to control. The class given is cell-based. Put shortly: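 This was the primary screen in 293T cells co-transfected with HA-Vif and A3G-GFP plasmids (Lipofectamine 2000) and given a single compound concentration. DMSO-only wells and A3G-GFP-only transfected wells served as controls. GFP was read after 48 h. A3G-GFP MFI fold change was scored as −, none or <1; +, 1–2; ++, 2–3; +++, >3.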

The test system of series [1] is Human immunodeficiency virus 1. Kind of series: Antiviral activity against X4 tropic HIV-1 clone pNL4-3 infected in H9 cells assessed as reduction in p24 antigen after 4 days by ELISA. The class given is functional, organism-based. Particulars: Human immunodeficiency virus 1, pNL4-3, H9, 96 h. In general terms: In an ELISA, binding on a coated surface is turned into a signal by an enzyme label.

Series [2] can be described thus: Cytotoxicity against human H9 cells by MTS assay. The class given is cell-based. A general note: Tetrazolium dyes change colour on reduction, which living cells bring about.

One may read the IC50 as the concentration that inhibits the measured activity by half. By CC50 is commonly meant the concentration that lowers cell viability or growth by half. Lower therefore signals greater toxicity to the cells. In the case of `CCN(CC)c1ccc(/C=C(\C#N)c2nc3cc(C(C)(C)C)ccc3[nH]2)cc1`, the fold change (FC) in the series with 293T is greater than 3. For the same molecule, the IC50 in series [1] was found to be 1.04 µM. The CC50 in series [2] is greater than 50 µM.
In the series with 293T, `N#C/C(=C\c1ccc2[nH]ncc2c1)c1nc2ccccc2[nH]1` registered a fold change (FC) of 2. Also, in series [1], the IC50 came to 0.36 µM. The molecule also displayed a CC50 in series [2] greater than 50 µM.
The matching figures for `CC(=O)Nc1ccc(/C=C(\C#N)c2nc3ccccc3[nH]2)cc1`: less than 1, greater than 50 µM and greater than 50 µM.
In the same order, the values of `CN(C)c1ccc(/C=C(\C#N)c2nc3ccccc3[nH]2)c(O)c1` are greater than 3, greater than 50 µM and greater than 50 µM.
The matching figures for `CCN(CC)c1ccc(/C=C(\C#N)c2nc3cc(C(=O)OC)ccc3[nH]2)cc1`: 2, 1.68 µM and greater than 50 µM.
With `COc1cc(OC)c(OC)cc1/C=C(\C#N)c1nc2ccccc2[nH]1`, in the series on 293T, the fold change (FC) stood at 1. In series [1], the half-inhibitory concentration (IC50) is greater than 50 µM. In addition, the half-maximal cytotoxic concentration (CC50) in series [2] is greater than 50 µM.
On to `CCN(CC)c1ccc(/C=C(\C#N)c2nc3cc(Br)ccc3[nH]2)cc1`, for which the fold change (FC) in the series with 293T was found to be 2. For the same molecule, in series [1], the IC50 was greater than 50 µM. Further, the CC50 in series [2] was greater than 50 µM.
In turn, `N#C/C(=C\c1ccc(-n2ccnc2)cc1)c1nc2ccccc2[nH]1` registered a fold change (FC) in the series with 293T of less than 1. Moreover, the IC50 in series [1] was greater than 50 µM. Further, the CC50 in series [2] is greater than 50 µM.
Consider `CCN(CC)c1ccc(/C=C(\C#N)c2nc3cc(OC(F)(F)F)ccc3[nH]2)cc1`, for which the fold change (FC) in the series on 293T is greater than 3. In series [1], the IC50 amounted to 1.35 µM. This molecule came in with a CC50 in series [2] greater than 50 µM.
The matching figures for `CCN(CC)c1cccc(/C=C(\C#N)c2nc3ccccc3[nH]2)c1`: less than 1, greater than 50 µM and greater than 50 µM.
`COc1ccc(/C=C(\C#N)c2nc3ccccc3[nH]2)cc1OC` returned a fold change (FC) in the series with 293T of 1. Moreover, the IC50 in series [1] is greater than 50 µM. The molecule further yielded a CC50 in series [2] greater than 50 µM.
Regarding `CCN(CC)c1ccc(/C=C(\C#N)c2nc3cc(C(F)(F)F)ccc3[nH]2)cc1`, in the series with 293T, the fold change (FC) is 2. Also, the IC50 in series [1] was 1.13 µM. Also, the CC50 in series [2] is greater than 50 µM.
In the same order, the values of `CCN(CC)c1ccc(/C=C(\C#N)c2nc3ccccc3[nH]2)c(O)c1` are greater than 3, 1.5 µM and greater than 50 µM.
As for `CCN(CC)c1ccc(/C=C(\C#N)c2nc3ccccc3n2C2CC2)cc1`, in the series on 293T, the fold change (FC) was less than 1. The IC50 in series [1] was greater than 50 µM. In addition, the CC50 in series [2] is greater than 50 µM.
For the molecule `CCN(CC)c1ccc(/C=C(\C#N)c2nc3ccccc3o2)cc1`, the fold change (FC) with 293T came to 2. For the same molecule, the IC50 in series [1] was found to be 2.38 µM. In series [2], the CC50 was greater than 50 µM.
The matching figures for `CCN(CC)c1ccc(/C=C(\C#N)c2nc3cc(C(=O)O)ccc3[nH]2)cc1`: 2, greater than 50 µM and greater than 50 µM.
`CC(C)c1ccc(/C=C(\C#N)c2nc3ccccc3[nH]2)cc1` gave a fold change (FC) with 293T of less than 1. The IC50 in series [1] was greater than 50 µM. Besides, the CC50 in series [2] is greater than 50 µM.
`CCN(CC)c1ccc(/C=C(\C#N)c2nc3cccnc3[nH]2)cc1` came in with a fold change (FC) with 293T of 2. In series [1], the IC50 is 3.58 µM. Moreover, the CC50 in series [2] was greater than 50 µM.
For the molecule `CCN(CC)c1ccc(/C=C(\C#N)c2nc3ccccc3s2)cc1`, the fold change (FC) in the series with 293T was greater than 3. Also, the IC50 in series [1] was 5.92 µM. The CC50 in series [2] was greater than 50 µM.
In the same order, the values of `N#C/C(=C\c1ccc(N2CCOCC2)cc1)c1nc2ccccc2[nH]1` are greater than 3, greater than 50 µM and greater than 50 µM.
In the same order, the values of `N#C/C(=C\c1ccc(N2CCCC2)cc1)c1nc2ccccc2[nH]1` are less than 1, greater than 50 µM and greater than 50 µM.
In the same order, the values of `CCN(CC)c1ccc(CC(C#N)c2nc3ccccc3[nH]2)cc1` (stereo unspecified) are less than 1, greater than 50 µM and greater than 50 µM.
`CCN(CC)c1ccc(/C=C(\C#N)c2nc3cc(OC)ccc3[nH]2)cc1`: the fold change (FC) in the series with 293T was found to be 2. Besides, the IC50 in series [1] amounted to 4.42 µM. The same molecule displayed a cytotoxic concentration (CC50) in series [2] greater than 50 µM.
In turn, `Cc1ccc(/C=C(\C#N)c2nc3ccccc3[nH]2)cc1` had a fold change (FC) in the series with 293T of less than 1. Besides, the IC50 in series [1] is greater than 50 µM. Moreover, the CC50 in series [2] was greater than 50 µM.
In the series with 293T, `COc1ccc(/C=C(\C#N)c2nc3ccccc3[nH]2)cc1` returned a fold change (FC) of 2. Moreover, the IC50 in series [1] was determined as 2.85 µM. In addition, the CC50 in series [2] was greater than 50 µM.
The matching figures for `CCN(CC)c1ccc2cc(-c3nc4ccccc4[nH]3)c(=O)oc2c1`: greater than 3, 0.24 µM and greater than 50 µM.
Molecule `CCN(CC)c1ccc(/C=C(\C#N)c2nc3cc(C)c(C)cc3[nH]2)cc1` yielded a fold change (FC) in the series on 293T greater than 3. For the same molecule, in series [1], the IC50 worked out at 1.64 µM. For the same molecule, in series [2], the CC50 was greater than 50 µM.
In the same order, the values of `CCN(CC)c1ccc(/C=C(\C#N)c2nc3cc(N(C)C)ccc3[nH]2)cc1` are 1, 2.68 µM and greater than 50 µM.
Molecule `N#C/C(=C\c1ccc(C(=O)O)cc1)c1nc2ccccc2[nH]1` returned a fold change (FC) in the series on 293T of less than 1. For the same molecule, the IC50 in series [1] is greater than 50 µM. The same molecule gave a CC50 in series [2] greater than 50 µM.
Consider `CCN(CC)c1ccc(/C=C(\C#N)c2nc3cc(Cl)ccc3[nH]2)cc1`, for which, in the series with 293T, the fold change (FC) was 2. Besides, the IC50 in series [1] is greater than 50 µM. In series [2], this molecule displayed a CC50 greater than 50 µM.
`CCN(CCO)c1ccc(/C=C(\C#N)c2nc3ccccc3[nH]2)cc1`: the fold change (FC) with 293T was 1. Also, the IC50 in series [1] came to 6.11 µM. Further, in series [2], the CC50 is greater than 50 µM.
`CCN(CC)c1ccc(/C=C(\C#N)c2nc3cc(SC)ccc3[nH]2)cc1` gave a fold change (FC) in the series with 293T of 2. Besides, in series [1], the IC50 is 0.75 µM. Further, in series [2], the CC50 was greater than 50 µM.
The matching figures for `CCN(CC)c1ccc(/C=C(\C#N)c2nc3cc(Cl)c(Cl)cc3[nH]2)cc1`: greater than 3, 1.25 µM and greater than 50 µM.
The matching figures for `COc1cc(/C=C(\C#N)c2nc3ccccc3[nH]2)cc(OC)c1OC`: 1, greater than 50 µM and greater than 50 µM.
In turn, `CN(C)c1ccc(/C=C(\C#N)c2nc3ccccc3[nH]2)cc1` gave a fold change (FC) in the series on 293T of 2. In series [1], the IC50 came to 0.51 µM. The cytotoxic concentration (CC50) in series [2] was greater than 50 µM.
The matching figures for `CCCN(CCC)c1ccc(/C=C(\C#N)c2nc3ccccc3[nH]2)cc1`: 2, 1.09 µM and greater than 50 µM.
The matching figures for `CCc1ccc(/C=C(\C#N)c2nc3ccccc3[nH]2)cc1`: less than 1, greater than 50 µM and greater than 50 µM.
In the same order, the values of `CCN(CC)c1ccc(/C=C(\C#N)c2nc3cc(F)ccc3[nH]2)cc1` are greater than 3, greater than 50 µM and greater than 50 µM.
On to `N#C/C(=C\c1ccc(-c2ccccc2)cc1)c1nc2ccccc2[nH]1`, for which, in the series with 293T, the fold change (FC) was less than 1. For the same molecule, the IC50 in series [1] is greater than 50 µM. The half-maximal cytotoxic concentration (CC50) in series [2] is greater than 50 µM.
`COc1cc(/C=C(\C#N)c2nc3ccccc3[nH]2)ccc1N(C)C`: in the series with 293T, the fold change (FC) stood at 1. Further, the IC50 in series [1] worked out at 0.29 µM. In series [2], the CC50 was greater than 50 µM.
In the series with 293T, `CC(C)N(c1ccc(/C=C(\C#N)c2nc3ccccc3[nH]2)cc1)C(C)C` registered a fold change (FC) of 2. Also, the IC50 in series [1] stood at 3.3 µM. Also, the CC50 in series [2] is greater than 50 µM.
As to `CN1CCN(c2ccc(/C=C(\C#N)c3nc4ccccc4[nH]3)cc2)CC1`, in the series with 293T, the fold change (FC) was less than 1. Moreover, the IC50 in series [1] is greater than 50 µM. For the same molecule, in series [2], the CC50 was greater than 50 µM.
Regarding `CCN(CC)c1ccc(/C=C(\C#N)c2nc3ccncc3[nH]2)cc1`, the fold change (FC) with 293T was determined as 2. Besides, the IC50 in series [1] is 7.3 µM. This molecule also displayed a CC50 in series [2] greater than 50 µM.
In the same order, the values of `CCN(CC)c1ccc(/C=C(\C#N)c2nc3ccccc3n2CC)cc1` are less than 1, greater than 50 µM and greater than 50 µM.
Regarding `N#C/C(=C\c1ccc2[nH]ccc2c1)c1nc2ccccc2[nH]1`, in the series with 293T, the fold change (FC) is greater than 3. For the same molecule, the IC50 in series [1] amounted to 0.72 µM. The molecule further gave a CC50 in series [2] greater than 50 µM.
The matching figures for `CS(=O)(=O)c1ccc(/C=C(\C#N)c2nc3ccccc3[nH]2)cc1`: less than 1, greater than 50 µM and greater than 50 µM.
The matching figures for `CCN(CC)c1ccc(/C=C(\C#N)c2nc3ccccc3n2C)cc1`: less than 1, greater than 50 µM and greater than 50 µM.
